≈ marks a conversion by molar mass, not a printed value.
What was measured:
BEAS-2B = experiment: Cytotoxicity against human BEAS2B cells after 48 hrs by PrestoBlue staining based fluorescence assay; assay type: cell-based
Procedure, shortened: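 Uninfected BEAS-2B cells were exposed to compound for 48 h at 37°C. PrestoBlue was added and incubated 90 min at 37°C, then fluorescence was read (ex 560 nm, em 590 nm). Cytotoxic was defined as metabolic activity <70% of vehicle control. Highest concentration assessed for cytotoxicity was 90 µM, and CC50 came from four-parameter variable slope regression.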

[1] = Inhibition of recombinant Respiratory syncytial virus-A2-L19F RNA-dependent RNA polymerase complex D489E mutant transfected with firefly luciferase gene at SMASh domain in human BEAS2B cells infected with Respiratory syncytial virus-A2-L19F assessed as reduction in viral replication measured after […] by bioluminescence assay; assay type: cell-based; conditions: human respiratory syncytial virus, A2-L19F, BEAS-2B
Procedure, shortened: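 BEAS-2B cells (1.5×10^4/well) received 3-fold serial compound dilutions prepared in three repeats (top concentration 10 µM) and were infected with firefly-luciferase/SMASh reporter RSV-A2-L19F D489E (MOI 0.1). Luminescence was converted to % inhibition against four-replicate positive and negative controls per plate. EC50 came from four-parameter variable-slope regression.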

[2] = system: Respiratory syncytial virus; experiment: Inhibition of Respiratory syncytial virus-A2-L19F RNA-dependent RNA polymerase complex D489E mutant in human BEAS2B cells infected with Respiratory syncytial virus-A2-L19F by firefly luciferase reporter-based RSV minigenome assay; assay type: cell-based
[3] = Inhibition of recombinant mkate-tagged-Respiratory syncytial virus-A2-L19F RNA-dependent RNA polymerase D489E mutant in human BEAS2B cells infected with Respiratory syncytial virus-A2-L19F assessed as reduction in progeny release measured after 48 hrs postinfection by fluorescence assay based progeny virus yield-based dose-response assay; assay type: cell-based; conditions: BEAS-2B
Procedure, shortened: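 Cells in 12-well format infected with mKate-expressing recRSV-A2-L19F (MOI 0.05 particles/cell) in the presence of serial compound dilutions at 37°C. Cell-associated progeny harvested 48 h post-infection and released by one freeze/thaw cycle. Titres determined by TCID50 titration. Two repeats; EC50 derived by regression.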

Liver [4] = experiment: Drug level in mouse liver microsomes treated with at 1 uM GRP-74915 by LC-MS analysis; assay type: ADME, microsome
[5] = Selectivity index, ratio of CC50 for human BEAS2B cells to EC50 for inhibition of recombinant mkate-tagged-Respiratory syncytial virus-A2-L19F RNA-dependent RNA polymerase complex D489E mutant in human BEAS2B cells infected with Respiratory syncytial virus-A2-L19F; assay type: toxicity, cell-based; conditions: read-out: Ratio CC50/EC50
Procedure, shortened: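 SI is CC50/EC50 in BEAS-2B cells. EC50 came from reporter RSV dose-response, 3-fold dilutions, top 10 µM. […] Both values from four-parameter variable-slope regression.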

[6] = Aqueous solubility of the compound in citrate buffer at pH 3 after 90 mins by laser nephelometric method; assay type: physicochemical
Procedure, shortened: (§1)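 Stocks of 30 mg/mL in DMSO were serially diluted in DMSO, then into buffer to final 300 down to 1.5 µg/mL at 1% final DMSO. Diluent was PBS for pH 7.4 and citrate buffer for pH 3 and 5. Plates stood 90 min at ambient temperature. Forward-scatter laser nephelometry gave the concentration at which precipitation began.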

[7] = Aqueous solubility of the compound in citrate buffer at pH 5 after 90 mins by laser nephelometric method; assay type: physicochemical; procedure, shortened: as §1
[8] = Aqueous solubility of the compound in phosphate buffered saline at pH 7.4 after 90 mins by laser nephelometric method; assay type: physicochemical; procedure, shortened: as §1
Liver [9] = experiment: Stability in mouse liver microsomes at 1 uM in absence of NADPH after 2 hrs by LC-MS analysis; assay type: ADME, microsome
Procedure, shortened: (§2)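 Test article at 1 µM final was incubated in triplicate at 37°C with shaking (150 rpm) with mouse or human liver S9 or microsomes (0.5 mg total protein), with Phase I oxidation and Phase II glucuronidation cofactors. Cofactor-free and microsome-free controls were run, sampled only at 0 and 120 min. Other sampling was at 0, 15, 30, 60 and 120 min into organic internal standard solution.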

Liver [10] = experiment: Drug metabolism in mouse liver microsomes assessed as metabolite M4 formation at 80 uM after 2 hrs by LC-MS analysis; assay type: ADME, microsome
Procedure, shortened: (§3)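 Metabolite identification used 80 µM test article incubated in triplicate with mouse liver microsomes (0.5 mg total protein) plus Phase I oxidation and Phase II glucuronidation cofactors, at 37°C with shaking at 150 rpm. Aliquots were taken at 0, 15, 30, 60 and 120 min and mixed with organic internal standard solution.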

Liver [11] = experiment: Half life in mouse liver microsomes at 1 uM in presence of NADPH by LC-MS analysis; assay type: ADME, microsome; procedure, shortened: as §2
[12] = Retention time of the compound at 80 uM by LC-MS analysis
Liver [13] = experiment: Drug metabolism in mouse liver microsomes assessed as metabolite M1 formation at 80 uM after 2 hrs by LC-MS analysis; assay type: ADME, microsome; procedure, shortened: as §3
Liver [14] = experiment: Drug metabolism in mouse liver microsomes assessed as metabolite M2 formation at 80 uM after 2 hrs by LC-MS analysis; assay type: ADME, microsome; procedure, shortened: as §3
Liver [15] = experiment: Half life in mouse liver S9 fraction at 1 uM by LC-MS analysis; assay type: ADME, tissue-based; conditions: s9, 1 µM; procedure, shortened: as §2
Liver [16] = experiment: Drug metabolism in mouse liver microsomes assessed as metabolite M3 formation at 80 uM after 2 hrs by LC-MS analysis; assay type: ADME, microsome; procedure, shortened: as §3
Liver [17] = experiment: Half life in human liver microsomes at 1 uM by LC-MS analysis; assay type: ADME, microsome; procedure, shortened: as §2

Structure (SMILES) | CC50 (BEAS-2B) [µM] | EC50 [1] [nM] | selectivity ratio [5] | also measured
Cc1cc(C)c(C(=O)N2CCCn3nc(C(=O)Nc4ccccc4)cc3C2)o1 | 2.6 | 960 |  | 
Cn1c(=O)n(C)c2cc(Cn3cnc(-c4ccccc4)c3C3CC3)ccc21 |  |  |  | inhibition [2]: Dose-dependent effect; EC50 [3]: 170 nM
O=C(Nc1ccccc1)c1cc2n(n1)CCCN(C(=O)c1occc1-c1ccccc1)C2 |  | > 10000 |  | 
Cc1ccoc1C(=O)N1CCCn2nc(C(=O)O)cc2C1 |  |  |  | Drug metabolism (Liver [4]): Metabolite_Detected
Cc1cc(C(=O)N2CCCn3nc(C(=O)Nc4ccccc4)cc3C2)oc1C |  | > 10000 |  | 
O=C(Nc1ccccc1F)c1cc2n(n1)CCCN(C(=O)c1ccco1)C2 | 3.7 | 320 | 12 | 
Cc1ccccc1NC(=O)c1cc2n(n1)CCCN(C(=O)c1occc1C)C2 | 1.1 | 140 | 8 | 
Cc1ccc(C(=O)N2CCCn3nc(C(=O)Nc4ccccc4)cc3C2)o1 |  | > 10000 |  | 
CC(C)c1cc(C(=O)NCc2noc(-c3cccs3)n2)n(C)n1 |  |  |  | inhibition [2]: Dose-dependent effect; EC50 [3]: 30 nM
O=C(Nc1ccccc1)c1cc2n(n1)CCCN(C(=O)c1occc1C(F)(F)F)C2 | 30 | 5400 | 6 | 
Cc1ccoc1C(=O)N1CCCn2nc(C(=O)NCc3ccccc3)cc2C1 | 50 | 1200 | 42 | 
O=C(Nc1ccccc1)c1cc2n(n1)CCCN(C(=O)c1occ3c1CCC3)C2 | 10 | 10000 |  | 
O=C(Nc1ccccc1)c1cc2n(n1)CCCN(C(=O)c1ccco1)C2 |  | 7100 |  | 
Cc1ccc(NC(=O)c2cc3n(n2)CCCN(C(=O)c2occc2C)C3)cc1 | 30 | 410 | 73 | 
Cc1ccn(C)c1C(=O)N1CCCn2nc(C(=O)Nc3ccccc3)cc2C1 |  | > 10000 |  | 
O=C(Nc1ccccc1)c1cc2n(n1)CCCN(S(=O)(=O)c1ccco1)C2 |  | > 10000 |  | 
Cc1ccoc1C(=O)N1CCCn2nc(C(=O)Nc3ccc(F)cc3)cc2C1 | 90 | 330 | 273 | 
Cc1ccoc1C(=O)N1CCCn2nc(C(=O)Nc3cncnc3)cc2C1 |  | > 10000 |  | 
Cc1ccoc1C(=O)N1CCCn2nc(CNc3ccccc3)cc2C1 | 10 | 500 | 20 | 
Cc1coc(C(=O)N2CCCn3nc(C(=O)Nc4ccccc4)cc3C2)c1C | 30 | 2250 | 13 | 
Cc1ccoc1C(=O)N1CCCn2nc(C(=O)Nc3ccc(F)cc3F)cc2C1 | 5 | 60 | 83 | 
COc1ccccc1NC(=O)c1cc2n(n1)CCCN(C(=O)c1occc1C)C2 | 3.3 | 310 | 11 | solubility kinetic at 1.5 h [6]: 48 µg/mL (≈ 122 µM); solubility kinetic at 1.5 h [7]: 43 µg/mL (≈ 109 µM); solubility kinetic at 1.5 h [8]: 28 µg/mL (≈ 71 µM)

Structure (SMILES) | CC50 (BEAS-2B) [µM] | EC50 [1] [nM] | selectivity ratio [5] | also measured
Cc1ccoc1C(=O)N1CCCn2nc(S(=O)(=O)Nc3ccccc3)cc2C1 |  | > 10000 |  | 
Cc1ccoc1C(=O)N1CCCn2nc(C(=O)Nc3ccncn3)cc2C1 | 16.6 | 1530 | 11 | 
Cc1ccoc1C(=O)N1CCCn2cc(C(=O)Nc3ccccc3)cc2C1 | > 90 | 3190 | > 28 | 
Cc1ccoc1C(=O)N1CCCn2nc(C(=O)Nc3cccc(F)c3)cc2C1 | 30 | 210 | 143 | 
COc1ccc(NC(=O)c2cc3n(n2)CCCN(C(=O)c2occc2C)C3)cc1 | 90 | 320 | 281 | 
Cc1ccoc1CN1CCCn2nc(C(=O)Nc3ccccc3)cc2C1 |  | > 10000 |  | 
O=C(Nc1ccccc1)c1cc2n(n1)CCCN(C(=O)c1occc1Cl)C2 | 30 | 760 | 39 | 
Cc1ccoc1C(=O)N1CCCn2nc(C(=O)Cc3ccccc3)cc2C1 | 5.5 | 70 | 79 | Stability (Liver [9]): Stable; Drug metabolism (Liver [10]): Metabolite_Detected; t1/2 (Liver [11]): 20 min; Retention time [12]: 12.9 min; solubility kinetic at 1.5 h [6]: < 15 µg/mL; Drug metabolism (Liver [13]): Metabolite_Detected; solubility kinetic at 1.5 h [7]: 18 µg/mL (≈ 49.5 µM); Drug metabolism (Liver [14]): Metabolite_Detected; t1/2 (Liver [15]): 20 min; Drug metabolism (Liver [16]): Metabolite_Detected; solubility kinetic at 1.5 h [8]: 18 µg/mL (≈ 49.5 µM); t1/2 (Liver [17]): 42 min
Cc1coc(C(=O)N2CCCn3nc(C(=O)Nc4ccccc4)cc3C2)c1 |  | > 10000 |  | 
Cc1ccoc1C(=O)N1CCCn2nc(NS(=O)(=O)c3ccccc3)cc2C1 |  | > 10000 |  | 
Cc1c(C(=O)N2CCCn3nc(C(=O)Nc4ccccc4)cc3C2)oc2ccccc12 |  | 10000 |  | 
Cc1ccoc1C(=O)N1CCn2nc(C(=O)Nc3ccccc3)cc2C1 |  | > 10000 |  | 
Cc1cccc(NC(=O)c2cc3n(n2)CCCN(C(=O)c2occc2C)C3)c1 | 3.3 | 280 | 12 | 
Cc1ccoc1C(=O)N1CCCn2nc(C(=O)N(C)c3ccccc3)cc2C1 | > 90 | 10000 | > 9 | solubility kinetic at 1.5 h [6]: 20 µg/mL (≈ 52.8 µM); solubility kinetic at 1.5 h [7]: 25 µg/mL (≈ 66.1 µM); solubility kinetic at 1.5 h [8]: 58 µg/mL (≈ 153 µM)
Cc1cc[nH]c1C(=O)N1CCCn2nc(C(=O)Nc3ccccc3)cc2C1 |  | > 10000 |  | 
Cc1nc2ccccn2c1CN(C)C(=O)c1cc(COc2ccc(F)cc2F)on1 |  |  |  | inhibition [2]: Dose-dependent effect; EC50 [3]: 50 nM
Cc1ccsc1C(=O)N1CCCn2nc(C(=O)Nc3ccccc3)cc2C1 |  | > 10000 |  | 
CCc1ccoc1C(=O)N1CCCn2nc(C(=O)Nc3ccccc3)cc2C1 | 10 | 730 | 14 | 
COc1cc(N2CCCC(CO)(Cc3cccc(Cl)c3)C2)ncn1 (stereo not drawn) |  |  |  | inhibition [2]: Dose-dependent effect; EC50 [3]: 130 nM
Cc1ccoc1C(=O)N1CCCn2nc(NC(=O)c3ccccc3)cc2C1 |  | > 10000 |  | 
COc1cccc(NC(=O)c2cc3n(n2)CCCN(C(=O)c2occc2C)C3)c1 | 30 | 540 | 56 | 
O=C(Nc1ccccc1)c1cc2n(n1)CCCN(C(=O)c1ccncn1)C2 |  | > 10000 |  | 

Reference: ChEMBL document CHEMBL4007453, “Identification of Non-Nucleoside Inhibitors of the Respiratory Syncytial Virus Polymerase Complex” (J Med Chem, 2017)
